Experimental data from publication PMC3295204 (Journal of Medicinal Chemistry, 2012).

Assays:
[1] = target: T1, progesterone receptor (PR) (Homo sapiens, UniProt P06401); experiment: TR-FRET SRC1-4 coactivator displacement from progesterone-PR complex; format: biochemical; conditions: AR vs PR
T1 sequence (P06401 679-933 limits assumed): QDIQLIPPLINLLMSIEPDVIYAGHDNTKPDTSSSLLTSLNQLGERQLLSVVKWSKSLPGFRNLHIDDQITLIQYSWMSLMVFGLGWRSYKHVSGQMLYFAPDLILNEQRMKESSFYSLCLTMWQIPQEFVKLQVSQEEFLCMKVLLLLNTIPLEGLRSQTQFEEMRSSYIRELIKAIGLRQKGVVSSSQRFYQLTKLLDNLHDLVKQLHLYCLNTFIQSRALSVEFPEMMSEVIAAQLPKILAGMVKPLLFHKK
Method in brief: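 TR-FRET coactivator-recruitment assay with LBD and Tb anti-GST antibody. Agonist was set at its EC80 from a prior agonist-mode run: DHT for AR-LBD (test compound 100 μM–45 nM), progesterone for PR (100–1 μM). Buffer had 1% DMSO, 5 mM DTT and 0.01% Triton X-100; incubation was 2–4 h at RT in the dark. […] Two experiments in triplicate.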

LNCaP cells = experiment: Hormone-dependent cell proliferation in androgen-deprived LNCaP cells; format: cell-based, human
Method in brief: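 LNCaP cells were androgen-deprived for 48 h in phenol red-free RPMI with 10% charcoal-stripped FBS. They were seeded at 2 × 10^4 cells/mL in triplicate and treated with test compound ± 0.1 nM DHT (0.1% DMSO final), with a vehicle control. Media and treatments were renewed every second day after two PBS washes. Proliferation was read by AlamarBlue at 5 days. Two independent experiments, SEM n = 6.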

[2] = tested on: PSA secretion (AR signaling) in LNCaP cells; experiment: Secreted PSA ELISA in LNCaP cells; format: cell-based, human
Method in brief: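 Media were renewed every second day, and supernatants collected at day 5 for human PSA sandwich ELISA: sample 2 h at RT, HRP-conjugate antibody 2 h at RT, TMB 30 min, then 2 N H2SO4 stop. OD 450 minus 540 nm was interpolated from a standard curve. Two experiments, SEM n = 4.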

PC-3 cells = experiment: Cell viability; format: cell-based, human; conditions: PC-3, 50 μM, 24 h
Cell viability [3] = format: cell-based; conditions: human, LNCaP cells (androgen-dependent prostate cancer cell line)
Cell viability [4] = format: cell-based, human; conditions: human, PC-3 cells (androgen-independent prostate cancer cell line)
Cell viability [5] = format: cell-based; conditions: human, PWR-1E cells (normal prostatic epithelia cell line)

| binding selectivity for AR over PR [1] | SMILES | tolerability in LNCaP cells (LNCaP cells; 5 days of treatment at 10 and 20 μM) | effect on DHT-treated cell count (LNCaP cells; 5 days, 10 and 20 μM, 0.1 nM DHT) | effect on CPA partial agonist activity (secreted PSA) ([2]; 10 μM, androgen-deprived LNCaP) | effect on DHT-induced PSA secretion ([2]; LNCaP, ELISA) | agonist activity (PSA without hormone stimulation) ([2]; androgen-deprived LNCaP, tested concentrations) | cell viability (PC-3 cells) | viability at 24 h, 50 µM (Cell viability [3]) [%] | viability at 24 h, 50 µM (Cell viability [4]) [%] | viability at 24 h, 50 µM (Cell viability [5]) [%] |
| --- | --- | --- | --- | --- | --- | --- | --- | --- | --- | --- |
| comparable affinity | COc1cc(/C=N/NC(=O)c2cc3c(ccc4ccccc43)o2)cc(OC)c1O [Compound 5] | well-tolerated | specific reduction in DHT-treated cell count | antagonize CPA partial agonist activity | reduce DHT-induced PSA secretion in a dose–response fashion | no detectable agonist or partial agonist activity | – | – | – | – |
| – | CC(=O)O[C@]1(C(C)=O)CC[C@H]2[C@@H]3C=C(Cl)C4=CC(=O)[C@@H]5C[C@@H]5[C@]4(C)[C@H]3CC[C@@]21C [CPA, cyproterone acetate, reference compound] | – | – | – | – | – | minor effect | – | – | – |
| approximately 2 fold | O=C(N/N=C/c1cc(Br)ccc1O)c1cc2ccccc2cc1O [Compound 4] | – | – | – | – | – | – | 50 to 60 | 50 to 60 | 50 to 60 |
